From article PMC9998351 (Steroids, 2023)
Where “and” joins values, the source holds several entries; their conditions need not be identical. Equal entries are not always repeated.

Legend:
[1] = Oral pharmacokinetics and bioavailability in rats; type: in vivo; conditions: for Vd/F: Vz/F; for AUC(0-t): AUClast
Summary of the method: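 Sprague Dawley rats (8–12 wk, 3/sex/group, catheterised jugular vein) got one oral gavage dose of 10 or 50 mg/kg. Dose was a solution in cremophor:ethanol:saline (1:1:8), pH 4.0, at 10 ml/kg. EDTA plasma was collected at 5, 15, 30 min, 1, 2, 4, 6 and 24 h, precipitated with acetonitrile, and quantified by LC-MS/MS against abiraterone internal standard. Noncompartmental parameters; bioavailability from oral AUClast versus IV.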

[2] = Intravenous pharmacokinetics in rats; type: in vivo; conditions: for Cmax/D / Tmax / AUCinf / AUClast / C0 / CL / Cmax / T1/2 / Vss / Vz / AUC(0-inf) / AUC(0-t) / clearance / half-life / Vd: 1 mg/kg IV; for AUC(0-inf): AUCinf; for AUC(0-t): AUClast; for clearance: CL
Summary of the method: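 Single 1 mg/kg IV dose to jugular-vein-catheterised Sprague Dawley rats (8–12 wk, 3/sex), given in cremophor:ethanol:saline (1:1:8), pH 4.0 (acetic acid), at 10 ml/kg. EDTA blood was taken at 5, 15, 30 min, 1, 2, 4, 6 and 24 h for plasma. Plasma was prepared by acetonitrile precipitation and aqueous dilution, then run on LC-MS/MS (positive ESI, MRM 439.2>371.2, abiraterone internal standard). Noncompartmental PK.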

[3] = Chronic dosing toxicity in male nude mice; type: in vivo; conditions: male, Nude, mouse, in vivo, ip
male Nude mice = assay: Chronic dosing toxicity in male nude mice; type: in vivo; conditions: male nude mice
[4] = system: CRPC CWR22Rv1 xenograft tumors; conditions: ref [26], cited from earlier work
[5] = male, Sprague Dawley, rat, plasma, po, 50 mg/kg, male rats, 50 mg/kg PO, GeoMean
[6] = male, Sprague Dawley, rat, plasma, po, 50 mg/kg, male rats, 50 mg/kg PO, individual rat
[7] = female rats, individual rat, 1 mg/kg
[8] = female, Sprague Dawley, rat, plasma, iv, 1 mg/kg, female rats, GeoMean
[9] = female, Sprague Dawley, rat, plasma, iv, 1 mg/kg, female rats, individual rat
[10] = male rats, individual rat, 1 mg/kg
[11] = male, Sprague Dawley, rat, plasma, iv, 1 mg/kg, male rats, GeoMean (third rat excluded)

C[C@]12CC[C@H](n3ccnc3)CC1=CC[C@@H]1[C@@H]2CC[C@]2(C)C(n3cnc4ccccc43)=CC[C@@H]12 [Compound 2, 3β-(1H-imidazole-1-yl)-17-(1H-benzimidazole-1-yl)-androsta-5,16-diene]
Vd/F ([1]; male, Sprague Dawley, rat, plasma, po, 10 mg/kg, male rats, 10 mg/kg PO, individual rat): 12.4 L/kg | AUC(0-t) [1, 5]: 56200 ng·h/mL | AUC(0-t) [1, 6]: 39700 ng·h/mL | CL/F ([1]; male, Sprague Dawley, rat, plasma, po, 50 mg/kg, CL/F, male rats, 50 mg/kg PO, GeoMean): 1.71 mL/min/kg | Cmax [1, 5]: 2730 ng/mL | Cmax [1, 6]: 1870 ng/mL | Tmax ([1]; male, Sprague Dawley, rat, plasma, po, 50 mg/kg, Tmax, male rats, 50 mg/kg PO, GeoMean): 9.52 h | Vd/F [1, 5]: 14.6 L/kg | Vd/F [1, 6]: 14.4 L/kg | Extrapolated percentage of AUC0-inf ([1]; rats, PO dosing, text (and beyond)): 17–82% | Cmax/D ([2]; female rats, GeoMean): 311 ng/mL/mg/kg | Tmax ([2]; female rats, individual rat): 0.0833 h | AUCinf [2, 7]: 199 µg·min/mL and 171 µg·min/mL | AUClast [2, 7]: 140 µg·min/mL and 126 µg·min/mL | C0 [2, 7]: 342 ng/mL and 418 ng/mL | CL [2, 7]: 5.03 mL/min/kg and 5.85 mL/min/kg | Cmax [2, 7]: 291 ng/mL and 350 ng/mL | Cmax/D [2, 7]: 296 ng/mL/mg/kg and 291 ng/mL/mg/kg and 350 ng/mL/mg/kg | T1/2 [2, 7]: 15.0 h and 13.8 h | Tmax [2, 7]: 0.25 h and 0.0833 h | Vss [2, 7]: 5.99 L/kg and 6.31 L/kg | Vz [2, 7]: 6.51 L/kg and 6.98 L/kg | AUC(0-inf) [2, 8]: 3380 ng·h/mL | AUC(0-inf) [2, 9]: 4130 ng·h/mL | AUC(0-t) [2, 8]: 2400 ng·h/mL | AUC(0-t) [2, 9]: 2800 ng·h/mL | C0 ([2]; female, Sprague Dawley, rat, plasma, iv, 1 mg/kg, C0, female rats, GeoMean): 333 ng/mL | C0 ([2]; female, Sprague Dawley, rat, plasma, iv, 1 mg/kg, C0, female rats, individual rat): 259 ng/mL | clearance [2, 8]: 4.92 mL/min/kg | clearance [2, 9]: 4.04 mL/min/kg | Cmax ([2]; female, Sprague Dawley, rat, plasma, iv, 1 mg/kg, Cmax, female rats, GeoMean): 311 ng/mL | Cmax ([2]; female, Sprague Dawley, rat, plasma, iv, 1 mg/kg, Cmax, female rats, individual rat): 296 ng/mL | half-life ([2]; female, Sprague Dawley, rat, plasma, iv, 1 mg/kg, T1/2, female rats, GeoMean): 14.3 h | half-life ([2]; female, Sprague Dawley, rat, plasma, iv, 1 mg/kg, T1/2, female rats, individual rat): 14.1 h | Tmax ([2]; female, Sprague Dawley, rat, plasma, iv, 1 mg/kg, Tmax, female rats, GeoMean): 0.12 h | Vd ([2]; female, Sprague Dawley, rat, plasma, iv, 1 mg/kg, Vss, female rats, GeoMean): 5.73 L/kg | Vd ([2]; female, Sprague Dawley, rat, plasma, iv, 1 mg/kg, Vss, female rats, individual rat): 4.96 L/kg | Vd ([2]; female, Sprague Dawley, rat, plasma, iv, 1 mg/kg, Vz, female rats, GeoMean): 6.08 L/kg | Vd ([2]; female, Sprague Dawley, rat, plasma, iv, 1 mg/kg, Vz, female rats, individual rat): 4.93 L/kg | Overt toxic effects during conduct of PK study ([2]; male and female rats, single dose 1 mg/kg IV, 10 or 50 mg/kg PO): No overt toxic effects were observed | Cmax/D ([2]; male rats, GeoMean (third rat excluded)): 305 ng/mL/mg/kg | AUCinf [2, 10]: 64.0 µg·min/mL and 321 µg·min/mL | AUClast [2, 10]: 46.6 µg·min/mL and 139 µg·min/mL | C0 [2, 10]: 443 ng/mL | CL [2, 10]: 15.6 mL/min/kg and 3.11 mL/min/kg | Cmax [2, 10]: 392 ng/mL | Cmax/D [2, 10]: 237 ng/mL/mg/kg and 392 ng/mL/mg/kg | T1/2 [2, 10]: 2.96 h and 31.4 h | Vss [2, 10]: 8.14 L/kg | Vz [2, 10]: 4.00 L/kg and 8.46 L/kg | AUC(0-inf) [2, 11]: 2380 ng·h/mL | AUC(0-t) [2, 11]: 1340 ng·h/mL | C0 ([2]; male, Sprague Dawley, rat, plasma, iv, 1 mg/kg, C0, male rats, GeoMean (third rat excluded)): 336 ng/mL | C0 ([2]; male, Sprague Dawley, rat, plasma, iv, 1 mg/kg, C0, male rats, individual rat): 254 ng/mL | clearance [2, 11]: 6.97 mL/min/kg | Cmax ([2]; male, Sprague Dawley, rat, plasma, iv, 1 mg/kg, Cmax, male rats, GeoMean (third rat excluded)): 305 ng/mL | Cmax ([2]; male, Sprague Dawley, rat, plasma, iv, 1 mg/kg, Cmax, male rats, individual rat): 237 ng/mL | half-life ([2]; male, Sprague Dawley, rat, plasma, iv, 1 mg/kg, T1/2, male rats, GeoMean (third rat excluded)): 9.64 h | Tmax ([2]; male, Sprague Dawley, rat, plasma, iv, 1 mg/kg, Tmax, male rats, GeoMean (third rat excluded)): 0.0833 h | Tmax ([2]; male, Sprague Dawley, rat, plasma, iv, 1 mg/kg, Tmax, male rats, individual rat): 0.0833 h | Vd ([2]; male, Sprague Dawley, rat, plasma, iv, 1 mg/kg, Vss, male rats, GeoMean (third rat excluded)): 5.81 L/kg | Vd ([2]; male, Sprague Dawley, rat, plasma, iv, 1 mg/kg, Vss, male rats, individual rat): 4.14 L/kg | Vd ([2]; male, Sprague Dawley, rat, plasma, iv, 1 mg/kg, Vz, male rats, GeoMean (third rat excluded)): 5.82 L/kg | MTD at 14 days [3]: 25 to 50 mg/kg | Mortality (male Nude mice; 0.5 MTD group, five days a week for two weeks, day 7): Two mice died | Condition of other groups (male Nude mice; chronic dosing 0.2 MTD and MTD groups, 14 days): looked healthy | Host toxicity ([4]; CWR22Rv1 xenograft study): no apparent host toxicity | Suppression of tumor growth ([4]; CWR22Rv1 xenograft, 2 at 7.53-fold lower equimolar dose than Gal, p < 0.01): 84% | Efficacy compared with enzalutamide ([4]; CWR22Rv1 xenograft): more efficacious than enzalutamide
